Data: ChEMBL document CHEMBL2346589, “Fragment-based drug discovery of 2-thiazolidinones as inhibitors of the histone reader BRD4 bromodomain” (J Med Chem, 2013)
pIC50: −log10 of the molar value.

Experiments:
[1] = biological target: T1, Bromodomain-containing protein 4 (Homo sapiens, UniProt O60885); assay: Displacement of FITC-labeled (+)-JQ1 from bromodomain BRD4(1) (unknown origin) expressed in Escherichia coli BL21(DE3) at 50 uM after 4 hrs by fluorescence anisotropy assay relative to control
Outline: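 Same BRD4(1) fluorescence anisotropy competition set-up: 45 nM protein, 5 nM FITC-(+)-JQ1 tracer, HEPES pH 7.4/CHAPS buffer, 4 h in the dark at room temperature, ex 485/em 530 nm. Single ligand concentration of 50 μM, reported as percent inhibition.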

[2] = biological target: T1, Bromodomain-containing protein 4; assay: Displacement of FITC-labeled (+)-JQ1 from bromodomain BRD4(1) (unknown origin) expressed in Escherichia coli BL21(DE3) after 4 hrs by fluorescence anisotropy assay
Outline: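 BRD4(1), His6-tagged, expressed in E. coli BL21(DE3) codon plus RIL, Ni-NTA purified, tag removed with TEV, then gel filtration. Varied compound concentrations, DMSO 5‰ final. 4 h equilibration in the dark at room temperature. IC50 from two independent experiments.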

CYP3A4 = CYP3A4 (Homo sapiens, UniProt P08684); assay: Inhibition of CYP3A4 (unknown origin)-mediated midazolam metabolite conversion at 10 uM after 20 mins relative to control; format: ADME; details: probe midazolam
Chain of CYP3A4 (P08684 whole entry): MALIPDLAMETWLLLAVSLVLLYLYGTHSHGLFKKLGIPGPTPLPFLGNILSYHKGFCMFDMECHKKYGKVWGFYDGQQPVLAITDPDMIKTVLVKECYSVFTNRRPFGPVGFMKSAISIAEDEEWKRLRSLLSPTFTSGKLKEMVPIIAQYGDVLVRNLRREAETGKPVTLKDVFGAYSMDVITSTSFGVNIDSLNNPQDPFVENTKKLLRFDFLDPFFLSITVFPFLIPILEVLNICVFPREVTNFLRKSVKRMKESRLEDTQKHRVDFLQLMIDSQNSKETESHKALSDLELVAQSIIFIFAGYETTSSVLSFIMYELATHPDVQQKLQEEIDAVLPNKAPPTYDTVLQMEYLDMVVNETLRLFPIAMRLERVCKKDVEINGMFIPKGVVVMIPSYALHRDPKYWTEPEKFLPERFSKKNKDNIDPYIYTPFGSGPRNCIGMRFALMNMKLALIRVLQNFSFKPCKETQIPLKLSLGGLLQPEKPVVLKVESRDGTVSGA
Outline: (§1)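 Human liver microsomes at 0.2 mg/mL in 100 mM phosphate pH 7.4 with 1 mM NADPH. Probe cocktail: midazolam 10 μM, dextromethorphan 10 μM, diclofenac 20 μM, phenacetin 100 μM, mephenytoin 100 μM. Test compound at 10 μM; PBS as negative control. 5 min preincubation at 37 °C, then 20 min reaction started with an NADPH-generating system. Metabolite formation expressed relative to PBS.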

CYP2C19 = CYP2C19 (Homo sapiens, UniProt P33261); assay: Inhibition of CYP2C19 (unknown origin)-mediated mephenytoin metabolite conversion at 10 uM after 20 mins relative to control; format: ADME; details: probe mephenytoin; outline: as §1
Chain of CYP2C19 (P33261 whole entry): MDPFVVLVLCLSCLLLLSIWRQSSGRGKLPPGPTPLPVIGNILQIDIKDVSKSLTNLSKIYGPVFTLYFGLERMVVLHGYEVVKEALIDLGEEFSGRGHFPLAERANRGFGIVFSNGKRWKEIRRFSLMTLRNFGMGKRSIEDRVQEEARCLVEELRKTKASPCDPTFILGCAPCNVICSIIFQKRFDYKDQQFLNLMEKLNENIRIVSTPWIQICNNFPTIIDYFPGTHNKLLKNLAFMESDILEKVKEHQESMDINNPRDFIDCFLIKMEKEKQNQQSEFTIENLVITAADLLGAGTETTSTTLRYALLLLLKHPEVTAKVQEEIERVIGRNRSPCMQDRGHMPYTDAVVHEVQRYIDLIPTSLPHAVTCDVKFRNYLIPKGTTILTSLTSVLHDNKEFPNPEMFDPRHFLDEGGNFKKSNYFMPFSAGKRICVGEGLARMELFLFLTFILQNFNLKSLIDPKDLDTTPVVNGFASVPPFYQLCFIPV

[3] = Intrinsic clearance in mouse liver microsomes at 1 uM after 5 mins by LC/MS/MS analysis; format: ADME, Microsome; details: read-out: CLH
CYP2D6 = CYP2D6 (Homo sapiens, UniProt P10635); assay: Inhibition of CYP2D6 (unknown origin)-mediated dextromethorphan metabolite conversion at 10 uM after 20 mins relative to control; format: ADME; details: probe dextromethorphan; outline: as §1
Chain of CYP2D6 (P10635 whole entry): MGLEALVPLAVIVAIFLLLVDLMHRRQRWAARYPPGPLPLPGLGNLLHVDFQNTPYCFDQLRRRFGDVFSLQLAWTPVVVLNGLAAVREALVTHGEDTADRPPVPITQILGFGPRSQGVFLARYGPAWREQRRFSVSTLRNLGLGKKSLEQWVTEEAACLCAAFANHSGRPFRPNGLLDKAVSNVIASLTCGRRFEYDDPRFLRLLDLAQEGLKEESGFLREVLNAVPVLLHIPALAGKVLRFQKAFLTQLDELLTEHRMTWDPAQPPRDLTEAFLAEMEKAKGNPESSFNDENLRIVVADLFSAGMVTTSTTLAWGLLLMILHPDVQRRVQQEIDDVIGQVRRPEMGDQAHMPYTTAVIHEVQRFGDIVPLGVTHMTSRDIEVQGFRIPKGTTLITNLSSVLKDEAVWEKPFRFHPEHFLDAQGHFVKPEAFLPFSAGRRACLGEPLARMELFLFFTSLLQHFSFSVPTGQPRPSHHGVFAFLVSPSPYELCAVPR

CYP1A2 = biological target: T2, CYP1A2 (Homo sapiens, UniProt P05177); assay: Inhibition of CYP1A2 (unknown origin)-mediated phenacetin metabolite conversion at 10 uM after 20 mins relative to control; format: ADME; details: probe phenacetin; outline: as §1
T2 sequence (P05177 whole entry): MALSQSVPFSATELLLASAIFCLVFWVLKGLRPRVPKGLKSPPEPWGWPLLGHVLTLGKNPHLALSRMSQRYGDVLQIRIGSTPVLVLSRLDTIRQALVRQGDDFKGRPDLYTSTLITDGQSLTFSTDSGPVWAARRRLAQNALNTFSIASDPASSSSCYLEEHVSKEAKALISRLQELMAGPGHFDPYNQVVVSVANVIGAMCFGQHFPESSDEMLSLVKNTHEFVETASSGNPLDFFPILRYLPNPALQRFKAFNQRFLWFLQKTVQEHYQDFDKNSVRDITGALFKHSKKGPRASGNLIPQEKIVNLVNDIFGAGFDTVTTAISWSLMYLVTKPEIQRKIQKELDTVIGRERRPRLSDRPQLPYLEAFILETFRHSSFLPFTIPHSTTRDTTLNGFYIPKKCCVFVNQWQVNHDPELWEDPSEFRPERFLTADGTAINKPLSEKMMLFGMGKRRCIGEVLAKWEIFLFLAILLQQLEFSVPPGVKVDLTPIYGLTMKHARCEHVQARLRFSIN

[4] = Intrinsic clearance in human liver microsomes at 1 uM after 5 mins by LC/MS/MS analysis; format: ADME, Microsome; details: read-out: CLH
Outline: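 Liver microsomes at 0.5 mg/mL with 1 μM compound in 0.1 M phosphate pH 7.4, 1 mM EDTA, 5 mM MgCl2. Preincubated 5 min at 37 °C, then started with 1 mM NADPH. Sampled at 0, 5, 10 and 30 min, quenched with cold acetonitrile. Parent remaining measured by LC/MS/MS.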

CYP2C9 = CYP2C9 (Homo sapiens, UniProt P11712); assay: Inhibition of CYP2C9 (unknown origin)-mediated diclofenac metabolite conversion at 10 uM after 20 mins relative to control; format: ADME; details: probe diclofenac; outline: as §1
Chain of CYP2C9 (P11712 whole entry): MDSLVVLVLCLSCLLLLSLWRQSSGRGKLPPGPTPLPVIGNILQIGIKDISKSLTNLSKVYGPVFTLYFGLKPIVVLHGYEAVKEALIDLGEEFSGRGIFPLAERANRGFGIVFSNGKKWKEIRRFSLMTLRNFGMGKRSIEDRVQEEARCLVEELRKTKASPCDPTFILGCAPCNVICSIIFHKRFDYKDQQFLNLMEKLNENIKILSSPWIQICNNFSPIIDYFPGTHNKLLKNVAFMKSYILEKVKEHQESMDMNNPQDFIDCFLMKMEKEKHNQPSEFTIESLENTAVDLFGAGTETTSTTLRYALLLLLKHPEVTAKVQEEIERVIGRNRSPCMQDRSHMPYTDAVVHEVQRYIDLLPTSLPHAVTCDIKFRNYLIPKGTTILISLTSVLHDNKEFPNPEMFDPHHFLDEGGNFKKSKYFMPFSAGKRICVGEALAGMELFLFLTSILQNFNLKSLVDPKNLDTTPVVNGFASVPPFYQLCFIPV

[5] = biological target: T1, Bromodomain-containing protein 4; assay: Inhibition of bromodomain BRD4-mediated c-myc mRNA expression in human HT-29 cells at 10 uM after 24 hrs by RT-qPCR analysis relative to control; format: cell-based
Outline: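 HT-29 cells (McCoy's 5A, 10% FBS, 37 °C, 5% CO2) seeded in six-well plates overnight, then exposed 24 h to compound at 10 μM final (DMSO stock diluted in saline). Total RNA extracted with Trizol, reverse-transcribed, and quantified by RT-qPCR. c-myc levels normalised to β-actin and expressed relative to untreated control. Three independent experiments, mean ± SD.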

HT-29 = assay: Growth inhibition of human HT-29 cells after 72 hrs by sulforhodamine B assay; format: functional; details: HT-29, 72 h
Outline: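 HT-29 cells in McCoy's 5A with 10% FBS at 37 °C, 5% CO2. DMSO stocks (0.01 mol/L) diluted in normal saline. Graded concentrations applied in triplicate for 72 h, then SRB staining with A560 read-out. Inhibition rate from A560 treated/control. GI50 from four independent experiments, mean ± SD.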

Work on `O=C(Nc1cc(-c2csc(=O)[nH]2)ccc1NS(=O)(=O)Cc1ccccc1)C1CCCC1` yielded an inhibition [1] of 20.2%.

`O=c1[nH]c(-c2cccc(NCCc3ccccc3)c2)cs1` showed a pIC50 [2] of 4.64.

For `O=C(Cc1ccccc1)Nc1cc(-c2csc(=O)[nH]2)ccc1NS(=O)(=O)c1cccs1`, the pIC50 [2] was 5.46.

Work on `O=c1[nH]c(-c2cccc(NS(=O)(=O)c3cccs3)c2)cs1` yielded an inhibition at 20 min, 10 µM (CYP3A4) of 17%, an inhibition at 20 min, 10 µM (CYP2C19) of 36% and a microsomal CLint at 1 µM [3] of 120 µL/min/mg. It also gave a pIC50 [2] of 5.39, an inhibition at 20 min, 10 µM (CYP2D6) of 22% and an inhibition at 20 min, 10 µM (CYP1A2) of 16%. The microsomal CLint at 1 µM [4] was 24 µL/min/mg and the inhibition at 20 min, 10 µM (CYP2C9) was 34%.

`Cc1noc(C)c1-c1ccccc1` gave a pIC50 [2] of 6.10, an inhibition [5] greater than 50% and a GI50 (HT-29) of 22.5 µM.

In the case of `O=c1[nH]c(-c2cccc(NS(=O)(=O)c3ccc(F)cc3)c2)cs1`, the pIC50 [2] was 5.43 and the GI50 (HT-29) was 47.8 µM.

In the case of `O=C(CCc1ccccc1)Nc1cc(-c2csc(=O)[nH]2)ccc1NS(=O)(=O)c1cccs1`, the pIC50 [2] was 5.59.

In the case of `Nc1ccc(-c2csc(=O)[nH]2)cc1`, the pIC50 [2] was 4.29.

Work on `Nc1cc(N)cc(-c2csc(=O)[nH]2)c1` yielded a pIC50 [2] of 4.29.

In the case of `CCCC(=O)Nc1cc(-c2csc(=O)[nH]2)ccc1NS(=O)(=O)c1cccs1`, the pIC50 [2] was 5.62.

Compound `O=C(Nc1cc(NS(=O)(=O)c2cccs2)cc(-c2csc(=O)[nH]2)c1)c1cccs1` has an inhibition at 20 min, 10 µM (CYP3A4) of 8%, an inhibition at 20 min, 10 µM (CYP2C19) of 39% and a microsomal CLint at 1 µM [3] of 52 µL/min/mg. It also gave an inhibition at 20 min, 10 µM (CYP2D6) of 20%, an inhibition at 20 min, 10 µM (CYP1A2) of 29% and a microsomal CLint at 1 µM [4] of 18 µL/min/mg. For the same compound, the inhibition at 20 min, 10 µM (CYP2C9) was 41%.

Work on `O=c1[nH]c(-c2ccc(NS(=O)(=O)c3cccs3)cc2)cs1` yielded an inhibition [1] of 38.6%.

Compound `O=C(Cc1ccccc1)Nc1cccc(-c2csc(=O)[nH]2)c1` has an inhibition [1] of 45.6%.

Work on `Nc1cccc(-c2csc(=O)[nH]2)c1` yielded a pIC50 [2] of 4.38.

With `O=C(CCC1CCCCC1)Nc1cc(NS(=O)(=O)c2cccs2)cc(-c2csc(=O)[nH]2)c1` the pIC50 [2] was 5.66.

Work on `O=c1[nH]c(-c2cccc(NS(=O)(=O)Cc3ccccc3)c2)cs1` yielded a pIC50 [2] of 5.39.

Work on `O=c1[nH]c(-c2cccc(NS(=O)(=O)c3cccc4cccnc34)c2)cs1` yielded an inhibition [1] of 45.7%.

For `CCCC(=O)Nc1cc(NS(=O)(=O)c2cccs2)cc(-c2csc(=O)[nH]2)c1`, the pIC50 [2] was 6.10.

Compound `O=C(CCc1ccccc1)Nc1cc(NS(=O)(=O)c2cccs2)cc(-c2csc(=O)[nH]2)c1` has a pIC50 [2] of 6.24.

`COc1ccc(S(=O)(=O)Nc2cccc(-c3csc(=O)[nH]3)c2)cc1` gave a pIC50 [2] of 5.36.

For `O=c1[nH]c(-c2ccc(NS(=O)(=O)c3cccs3)c(O)c2)cs1`, the pIC50 [2] was 5.48.

In the case of `O=c1[nH]c(-c2cccc(NS(=O)(=O)c3cccnc3)c2)cs1`, the pIC50 [2] was 5.00.

`O=c1[nH]c(-c2cccc(Cl)c2)cs1` showed a pIC50 [2] of 4.62.

With `O=C(Nc1cc(-c2csc(=O)[nH]2)ccc1NS(=O)(=O)c1cccs1)C1CCCC1` the pIC50 [2] was 5.60 and the GI50 (HT-29) was 63.6 µM.

`Nc1ccc(-c2csc(=O)[nH]2)cc1O` showed a pIC50 [2] of 4.62.

In the case of `Nc1cc(NS(=O)(=O)c2cccs2)cc(-c2csc(=O)[nH]2)c1`, the pIC50 [2] was 5.59, the inhibition [5] was greater than 50% and the GI50 (HT-29) was 37.3 µM.
